In article PMC7949150 (The Journal of Biological Chemistry, 2021):

Experiments:
[1] = target: PRC2 (Homo sapiens, UniProt Q15910); test: Differential scanning fluorimetry binding assay; conditions: 750 nM PRC2, 20 μM compound, 200 μM activating peptide; mean ± SEM, N = 3
Procedure, shortened: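 In-house pentameric PRC2 was mixed with test compound, H3K27me3 activator peptide and 4× thermal-shift dye in 50 mM Hepes pH 7.4, 100 mM NaCl, 1 mM TCEP, 0.2% DMSO. The mix was equilibrated 90 min at RT, then melted from 25 °C to 95 °C at 0.05 °C/s in a real-time PCR instrument. Tm was taken from the first-derivative peak and from a Boltzmann fit. ΔTm is compound minus DMSO control.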

[2] = test system: H3K27me3 levels in KARPAS-422 tumors; test: Tumor pharmacodynamic assay; format: in vivo, mice; conditions: Day 12
[3] = Plasma protein binding; format: in vitro ADME

Sequence of PRC2 (Q15910 whole entry): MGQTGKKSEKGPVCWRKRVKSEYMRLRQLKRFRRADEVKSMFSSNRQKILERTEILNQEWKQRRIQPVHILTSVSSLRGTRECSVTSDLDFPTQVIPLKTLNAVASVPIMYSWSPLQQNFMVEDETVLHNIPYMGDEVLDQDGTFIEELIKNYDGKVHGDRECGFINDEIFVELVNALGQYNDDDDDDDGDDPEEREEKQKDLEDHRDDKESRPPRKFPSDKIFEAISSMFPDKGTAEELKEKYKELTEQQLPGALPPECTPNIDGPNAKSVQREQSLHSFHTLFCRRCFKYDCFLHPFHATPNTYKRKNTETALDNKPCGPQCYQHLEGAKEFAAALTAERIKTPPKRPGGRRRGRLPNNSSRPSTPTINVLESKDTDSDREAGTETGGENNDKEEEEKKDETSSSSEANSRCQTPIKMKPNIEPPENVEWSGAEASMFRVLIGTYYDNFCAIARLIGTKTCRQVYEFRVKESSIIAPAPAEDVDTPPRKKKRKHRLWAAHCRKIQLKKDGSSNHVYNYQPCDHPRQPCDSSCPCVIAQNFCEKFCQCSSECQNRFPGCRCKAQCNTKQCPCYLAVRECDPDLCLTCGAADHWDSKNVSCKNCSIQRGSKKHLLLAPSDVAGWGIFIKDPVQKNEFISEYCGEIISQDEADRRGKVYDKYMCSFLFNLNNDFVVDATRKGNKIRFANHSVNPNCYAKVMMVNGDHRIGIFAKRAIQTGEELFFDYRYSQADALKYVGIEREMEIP
Sequence of PRC2 (O75530 whole entry partner): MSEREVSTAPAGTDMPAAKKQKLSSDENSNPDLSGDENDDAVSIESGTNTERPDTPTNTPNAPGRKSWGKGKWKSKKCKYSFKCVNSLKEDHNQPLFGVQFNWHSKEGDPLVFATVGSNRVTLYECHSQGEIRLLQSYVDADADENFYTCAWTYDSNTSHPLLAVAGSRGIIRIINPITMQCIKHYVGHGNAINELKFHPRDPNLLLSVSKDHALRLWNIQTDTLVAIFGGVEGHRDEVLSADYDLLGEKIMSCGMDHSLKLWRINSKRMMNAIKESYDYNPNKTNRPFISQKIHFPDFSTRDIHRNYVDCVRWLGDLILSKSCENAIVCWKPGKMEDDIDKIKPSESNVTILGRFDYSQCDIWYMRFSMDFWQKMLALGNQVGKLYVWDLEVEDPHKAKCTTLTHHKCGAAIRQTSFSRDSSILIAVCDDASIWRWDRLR
Sequence of PRC2 (Q15022 whole entry partner): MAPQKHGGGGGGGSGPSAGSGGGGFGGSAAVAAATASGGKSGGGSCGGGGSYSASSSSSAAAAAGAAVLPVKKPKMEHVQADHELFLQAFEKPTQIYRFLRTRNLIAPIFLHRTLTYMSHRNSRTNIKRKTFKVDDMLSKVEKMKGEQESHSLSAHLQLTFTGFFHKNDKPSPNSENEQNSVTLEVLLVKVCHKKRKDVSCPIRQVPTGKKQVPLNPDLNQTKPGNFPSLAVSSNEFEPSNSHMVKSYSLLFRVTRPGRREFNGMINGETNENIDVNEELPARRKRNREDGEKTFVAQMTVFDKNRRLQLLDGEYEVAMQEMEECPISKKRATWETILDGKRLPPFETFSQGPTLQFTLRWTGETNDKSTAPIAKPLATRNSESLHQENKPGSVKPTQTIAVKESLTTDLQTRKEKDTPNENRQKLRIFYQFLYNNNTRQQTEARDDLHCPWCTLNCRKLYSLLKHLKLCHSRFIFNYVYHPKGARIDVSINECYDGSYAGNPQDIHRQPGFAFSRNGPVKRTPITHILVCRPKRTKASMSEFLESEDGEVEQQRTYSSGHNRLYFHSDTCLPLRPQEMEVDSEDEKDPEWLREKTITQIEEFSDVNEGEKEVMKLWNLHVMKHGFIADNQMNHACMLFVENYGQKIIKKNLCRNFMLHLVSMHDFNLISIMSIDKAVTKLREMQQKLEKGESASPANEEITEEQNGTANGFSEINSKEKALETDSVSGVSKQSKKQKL
Sequence of PRC2 (Q16576 whole entry partner): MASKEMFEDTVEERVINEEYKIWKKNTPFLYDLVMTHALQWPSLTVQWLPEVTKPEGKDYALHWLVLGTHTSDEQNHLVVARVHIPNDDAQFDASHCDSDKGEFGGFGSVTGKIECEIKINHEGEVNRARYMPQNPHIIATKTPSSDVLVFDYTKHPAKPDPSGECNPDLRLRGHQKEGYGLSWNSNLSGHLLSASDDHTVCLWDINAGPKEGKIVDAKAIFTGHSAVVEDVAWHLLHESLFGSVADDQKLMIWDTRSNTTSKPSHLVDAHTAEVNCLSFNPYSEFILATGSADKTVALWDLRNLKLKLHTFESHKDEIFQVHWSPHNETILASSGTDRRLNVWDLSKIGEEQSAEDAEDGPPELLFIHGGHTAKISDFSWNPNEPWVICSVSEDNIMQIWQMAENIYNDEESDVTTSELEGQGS
Sequence of PRC2 (Q09028 whole entry partner): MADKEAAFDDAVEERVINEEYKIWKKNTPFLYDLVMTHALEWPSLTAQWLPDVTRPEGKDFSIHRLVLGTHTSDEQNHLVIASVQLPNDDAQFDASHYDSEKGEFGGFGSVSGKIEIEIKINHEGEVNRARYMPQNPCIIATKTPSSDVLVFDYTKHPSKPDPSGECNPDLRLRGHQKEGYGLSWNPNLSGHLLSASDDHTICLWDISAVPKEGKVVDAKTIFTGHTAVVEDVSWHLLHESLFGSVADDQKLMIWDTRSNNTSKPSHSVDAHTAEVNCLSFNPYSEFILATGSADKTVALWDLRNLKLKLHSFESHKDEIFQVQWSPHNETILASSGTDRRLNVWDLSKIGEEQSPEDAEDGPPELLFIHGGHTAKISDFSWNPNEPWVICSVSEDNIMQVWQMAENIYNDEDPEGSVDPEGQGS

SMILES	ΔTmD (first derivative melting peak) [1] [°C]	reduction in H3K27me3 levels in tumors ([2]; 25 mg/kg QD PO)	H3K27me3 levels in tumors ([2]; 160 mg/kg BID PO)	fraction unbound [3]	total plasma levels (25 mg/kg QD PO, 1 h postdose on Day 12) [ng/mL]	total concentration in tumors (female, CB-17 SCID, mouse, in vivo) [ng/g]
COc1cc(C)[nH]c(=O)c1CNC(=O)c1c(C)n([C@H](C)C2CCN(CC(F)(F)F)CC2)c2ccccc12 [CPI-1205, (R)-N-((4-Methoxy-6-methyl-2-oxo-1,2-dihydropyridin-3-yl)methyl)-2-methyl-1-(1-(1-(2,2,2-trifluoroethyl)piperidin-4-yl)ethyl)-1H-indole-3-carboxamide]	11.54 ± 0.05					
CCN(c1cc(-c2ccc(CN3CCOCC3)cc2)cc(C(=O)NCc2c(C)cc(C)[nH]c2=O)c1C)C1CCOCC1 [Tazemetostat]		no statistically significant reduction	significant loss of H3K27me3 levels	0.009	6100	730
